Experimental data pooled from the literature.
Compare with care: the assays were run in different laboratories.
MMP1: Interstitial collagenase (MMP1, Homo sapiens, UniProt P03956)
CASP9: Caspase-9 (CASP9, Homo sapiens, UniProt P55211)

SMILES	target	effect on	action	technique	tested at	inhibition [%]
c1ccc(C(NCCNC(c2ccccc2)c2ccccc2)c2ccccc2)cc1	MMP1	enzyme activity	inhibitor		10 µM	-10
Cn1cc(-c2cc(F)cc(N3CCn4c(cc5c4CCCC5)C3=O)c2CO)cc(Nc2ccc(N3CCN(C4COC4)CC3)cn2)c1=O	Eukaryotic elongation factor 2 kinase (EEF2K, Homo sapiens, UniProt O00418)	enzyme activity	inhibitor		0.1 µM	4
COc1cc(Nc2ncc(F)c(Nc3ccc4c(n3)NC(=O)C(C)(C)O4)n2)cc(OC)c1OC	Cyclin-dependent kinase-like 1 (CDKL1, Homo sapiens, UniProt Q00532)	binding		competition with immobilised ligand	10 µM	84
COc1ccc(S(=O)(=O)N(CC(=O)NO)CC(C)C)cc1	MMP1	enzyme activity	inhibitor		10 µM	77
Cn1cc(-c2cccc(N3CCc4c(sc5c4CC(C)(C)C5)C3=O)c2CO)cc(Nc2ccncn2)c1=O	Hepatocyte growth factor receptor (MET, Homo sapiens, UniProt P08581)	enzyme activity	inhibitor		1 µM	9
COC(=O)CC[C@H](NC(=O)[C@H](CC(C)C)NC(=O)OCc1ccccc1)C(=O)N[C@@H](Cc1cnc[nH]1)C(=O)N[C@@H](CC(=O)OC)C(=O)CF	CASP9	enzyme activity	inhibitor		0.1 µM	7
C#Cc1n[nH]c2c(-c3cn([C@@H](C)c4ccccn4)c(=O)[nH]c3=O)cc(F)cc12	TGF-beta receptor type-1 (TGFBR1, Homo sapiens, UniProt P36897)	enzyme activity	inhibitor		0.1 µM	1.5
O=C(Nc1cccnn1)N1CCN([C@@H]2CCOc3cc(C(F)(F)F)ccc32)CC1	Alpha-1B adrenergic receptor (ADRA1B, Homo sapiens, UniProt P35368)	cell-free assay			20 µM	5
COCc1c(-c2cc3cc(C)cc(OC)c3s2)c2c(N)ncnn2c1CN1CCNC(=O)C1	Calcium-dependent protein kinase 1 (CDPK1, Plasmodium falciparum, UniProt P62344)	cell-free assay		competition with immobilised ligand	1 µM	93.3
N=C(N)c1ccc2cc(OC(=O)c3ccc(N=C(N)N)cc3)ccc2c1	Ubiquitin carboxyl-terminal hydrolase 7 (USP7, Homo sapiens, UniProt Q93009)	enzyme activity	inhibitor		10 µM	0
COc1ccc(S(=O)(=O)N2CCCCC2)cc1C	High affinity choline transporter 1 (SLC5A7, Homo sapiens, UniProt Q9GZV3)	ligand displacement		radioligand	10 µM	< 30
CCOC(=O)c1ccc(OC(=O)CCCCCNC(=N)N)cc1	CASP9	enzyme activity	inhibitor		10 µM	7
C#Cc1n[nH]c2c(-c3cn([C@@H](C)c4ccccc4)c(=O)[nH]c3=O)cc(F)cc12	TRAF2 and NCK-interacting protein kinase (TNIK, Homo sapiens, UniProt Q9UKE5)	enzyme activity	inhibitor		0.1 µM	-0.3
CN(C)C(=O)COC(=O)Cc1ccc(OC(=O)c2ccc(NC(=N)N)cc2)cc1	MMP1	enzyme activity	inhibitor		10 µM	3
Cc1ncc(C)n2nc(/C=C/c3nc(N4CCCC4)cc(N4CCOCC4)n3)nc12	MMP1	enzyme activity	inhibitor		10 µM	7
